Experimental findings from paper PMC3080100 (Chemical biology & drug design, 2011) are described below.

Holding throughout (type): cell-based, mouse
Test [1] has as its system EpH4 cells. The test is described as follows: Apoptosis scored as caspase-3 positive cells. As to conditions: mean ± SEM; for percentage of cells containing caspase-3 (apoptosis): 2 mM peptide; for percent apoptosis (caspase-3 positive cells): 200 μM peptide, 16 hours at 37°C. The gist of the method:
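EpH4 monolayers were exposed for 16 h to test compound over a dose range and fixed in 2% PFA (15 min RT). Then 0.5% Triton X-100 for 5 min and 2% BSA for 1 h. Primary: rabbit anti-cleaved caspase-3 (1:100), ± rat anti-ZO-1 (1:50), 1 h. Secondary: Cy3/FITC (1:150), 45 min. Percent positive cells scored; mean ± SEM, n=3-6 wells; unpaired t-test versus untreated.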

The subject of another test is claudin-4. The test is described as follows: Claudin-4 localization by immunofluorescence. As to conditions: EpH4 cells; for claudin-4 localization: 16 hours; for claudin-4 localization, time course: 400 μM, 16 hours at 4°C.
Test [2] has as its system EpH4 cells. Nature of the test: TUNEL staining. The method in brief:
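EpH4 cells on chamber slides were exposed to 350 μM test compound or control peptide for 8, 16 or 24 h. Fixed in 2% PFA and permeabilised in 1% sodium citrate with 0.1% Triton X-100. TUNEL staining used a TMR-red in situ cell death kit per manufacturer. Mean ± SEM, n=3-6.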

The test system of test [3] is caspase-8. Nature of the test: Active caspase-8, live-cell fluorescent indicator. As to conditions: EpH4 cells, 16 hours of peptide, indicator added during the last hour. The gist of the method:
(§1)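 EpH4 cells were grown 4-5 days on 8-well chamber slides to form tight junctions, then exposed to test compound or control peptide for 8, 16 or 24 h (DMSO <0.5% final). For the last 1 h, growth medium held 1X FLICA probe (sulforhodamine-DEVD-fmk for caspase-3/7; carboxyfluorescein-LETD-fmk for caspase-8). Optional 1 μM Hoechst 33342, 5 min 37°C; HBSS wash; 2% PFA, 15 min RT. Mean ± SEM, n=3-6.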

Another test relates to caspase-3. The test is described as follows: Active caspase-3. As to conditions: EpH4 cells. The gist of the method:
as §1

The subject of another test is claudin-3. The test is described as follows: Claudin-3 localization by immunofluorescence. The following applies: EpH4 cells, 16 hours, co-stained with ZO-1. The method in brief:
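EpH4 monolayers were exposed to peptide for 16 h, then fixed in 2% paraformaldehyde for 15 min at room temperature. Permeabilised with 0.5% Triton X-100 and blocked 1 h in 2% BSA. Stained 1 h with rabbit anti-claudin-3 (1:200) and rat anti-ZO-1 (1:50), then 45 min with fluorophore-conjugated donkey secondaries (1:150). Nuclei counterstained with DAPI; confocal z-stacks imaged.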

Test [4] deals with EpH4 cells. The test is described as follows: Live-cell binding/localization of FITC-labeled peptide at 4°C, EpH4. The following applies: 400 μM, 1 hour at 4°C; for localization/binding of FITC-peptide at the plasma membrane: live imaging; for fluorescence intensity of FITC: washed in ice cold PBS, background subtracted, mean ± SEM, n=3 separate cultures, p=0.007. The gist of the method:
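EpH4 cells were incubated 1 h at 4°C with 400 μM FITC-labelled test compound. Washed in ice-cold PBS and imaged live, without fixation. FITC intensity was measured after background subtraction. Mean ± SEM, n=3 separate cultures.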

The subject of test [5] is 3T3L1 cells. The test is described as follows: Active caspase-3 and -7, live-cell fluorescent indicator, 3T3L1 fibroblasts. As to conditions: 3T3L1 fibroblast cells, 400 μM, 1 hour at 4°C then up to 4 hours at 37°C. The gist of the method:
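Live imaging of EpH4 or 3T3L1 cells (3T3L1 in DMEM/F12 with 10% bovine calf serum, split 1:8 every 2-3 days). Cells received 400 μM FITC-labelled test compound for 1 h at 4°C. Active caspase-3/7 indicator was then applied for 1 h at 4°C (time 0), or after 30 min, 2 h or 4 h at 37°C. PBS wash, then fluorescence imaging.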

Test [6] deals with caspase-8. The test is described as follows: Active caspase-8 by antibody, time course after warming from 4°C to 37°C. As to conditions: EpH4 cells, 400 μM, 16 hours at 4°C, then 4 hr at 37°C. The gist of the method: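 EpH4 cells grown 4–5 days on glass chamber slides to form tight junctions, in DMEM with 5% FBS and 10 mM Hepes. Exposed to 400 μM FITC-labelled D-form test peptide for 16 h at 4°C (final DMSO <0.5%). Then fixed (time 0) or moved to 37°C for 30 min, 2 h or 4 h. Fixed in 2% paraformaldehyde, permeabilised, BSA-blocked, immunostained for claudin-4 and active caspase-8, then imaged.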

The subject of test [7] is 3T3L1 cells. The test is described as follows: Live-cell binding/localization of FITC-labeled peptide at 4°C, 3T3L1. The following applies: 3T3L1 fibroblast cells, 400 μM, 1 hour at 4°C, live imaging. The method in brief: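 3T3L1 fibroblasts grown in DMEM/F12 with 10% bovine calf serum and plated on glass chamber slides. Given 400 μM FITC-linked D-form test peptide for 1 h at 4°C. Then either 1 h with live caspase-3/7 FLICA indicator at 4°C (time 0), or 30 min, 2 h or 4 h at 37°C before 1 h with indicator. Washed in cold PBS and imaged live without fixation.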

* marks the point of attachment. FITC = O=C1OC2(c3ccc(O)cc3Oc3cc(O)ccc32)c2ccc(NC(=S)*)cc21

Take “NH2-C-DFYNP-C-OH (disulfide) [peptide 1]”: the “percentage of cells containing caspase-3 (apoptosis)” value (from here on “percentage”) in the test on EpH4 cells [1] (16 hours, n=3-6) is given as 7.17 ± 1.24%. In the test with claudin-4 (400 μM peptide, anti-claudin-4), the claudin-4 localization result was “mis-localization”. Besides, in the test on EpH4 cells [2] (350 μM, 8, 16 or 24 hours), the “TUNEL staining compared to control peptide treated cells” value is listed as “significantly increased”. Besides, the “time of peak TUNEL staining” value in the test on EpH4 cells [2] (350 μM, tested at 8, 16 or 24 hours) was about 16 h. Further, in the test on caspase-8 [3], the “cells with activated caspase-8 compared to control” value was “significant number of cells”. Moreover, the “cells with activated caspase-3 compared to control” value in the test with caspase-3 (16 hours of peptide, indicator added during the last hour) was “significant number of cells”.

Regarding “Ac-C-DFYNP-C-amide (disulfide) [peptide 3]”, the “percentage” value with EpH4 cells [1] (16 hours, n=3-6) is 7.96 ± 0.75%; in the test with EpH4 cells [1] (16 hours, n=3-6, listed as L-peptide) it was “about 7%”.

As to Ac-DFYNP-amide [linear D-peptide], in the test on EpH4 cells [1] (n=3-6), the “percent apoptosis (caspase-3 positive cells)” value was determined as 12.27±0.72%. For the same substance, in the test with claudin-4 (linear D-peptide, co-stained with ZO-1), the claudin-4 localization entry is on record as “mis-localized”. Also, the claudin-3 localization result in the test on claudin-3 (linear D-peptide) is reported as “mis-localization away from tight junctions”.

As for {FITC}-DGYNP-NH2 [FITC-D(G)YNP], in the test on EpH4 cells [4], the “localization/binding of FITC-peptide at the plasma membrane” value is listed as “binds poorly” and the “fluorescence intensity of FITC” value turned out to be 18.38±9.26.

For Ac-C-DFYNP-C-OH (disulfide) [peptide 2], the “percentage” value with EpH4 cells [1] (16 hours, n=3-6) was determined as 9.22 ± 0.65%.

As for LYQY [reference compound], the claudin-4 localization result in the test with claudin-4 (350 μM peptide, anti-claudin-4) was “no effect”.

For the substance “Ac-C-DFYNP-C-amide (disulfide) [disulfide-bridged D-peptide]”, the “percent apoptosis (caspase-3 positive cells)” value in the test on EpH4 cells [1] (n=3-6) amounted to 16.46 ± 0.51%. Further, the “percentage” value in the test on EpH4 cells [1] (16 hours, n=3-6, listed as D-peptide) is recorded as 100%.

On to Ac-DGYNP-amide [D(G)YNP], for which, in the test on EpH4 cells [1] (n=3-6), the “percent apoptosis (caspase-3 positive cells)” value was 1.46±0.53%. The “percentage” value with EpH4 cells [1] (16 hours, n=3-6) turned out to be 1.34±0.21%. For the same substance, in the test with claudin-4 (400 μM peptide, anti-claudin-4), the claudin-4 localization entry is listed as “not affected”. Besides, the claudin-3 localization result with claudin-3 (400 μM peptide) was “remained restricted to the tight junctions”.

For the substance {FITC}-DFYNP-NH2, the “percent apoptosis (caspase-3 activation)” value in the test on EpH4 cells [1] (800 μM peptide, 16 hours, n=3-6) is recorded as 10.58±0.83%. Further, the “claudin-4 localization, time course” value is listed as “significant amount of claudin-4 mis-localization” in the test on claudin-4 (then 30 min at 37°C) and “significant claudin-4 mis-localization” with claudin-4 (then 4 hr at 37°C). Besides, the claudin-4 localization entry in the test on claudin-4 (800 μM peptide) is given as “mis-localization of claudin-4 away from tight junctions”. For the same substance, the “caspase-3 and/or -7 activation, live cells” value in the test with caspase-3 (400 μM, 1 hour at 4°C then 4 hours at 37°C) is “significantly increased”; in the test with 3T3L1 cells [5], “no caspase activation”. Further, the “caspase-8 activation, time course” value in the test on caspase-8 [6] is given as “significant caspase-8 activation”. Further, the “localization/binding of FITC-peptide at the plasma membrane” value with EpH4 cells [4] is on record as “localizes to the plasma membrane at the sites of cell junctions”; in the test on 3T3L1 cells [7] it was “does not, however, appear to bind to the plasma membranes”. Further, the “fluorescence intensity of FITC” value in the test with EpH4 cells [4] was determined as 82.71±5.80.
